{
  "source": "ChEMBL document CHEMBL1154235",
  "about": "“Rational design and semisynthesis of betulinic acid analogues as potent topoisomerase inhibitors” (J Nat Prod, 2009)",
  "key": {"UACC-257": {"test_system": "UACC-257", "experiment": "Cytotoxicity against human UACC257 cells assessed as cell growth at 10 uM", "format": "functional", "conditions": "read-out: Activity"}, "T47D": {"test_system": "T47D", "experiment": "Cytotoxicity against human T47D cells assessed as cell growth at 10 uM", "format": "functional", "conditions": "read-out: Activity"}, "COLO 205": {"test_system": "COLO 205", "experiment": "Cytotoxicity against human COLO205 cells assessed as cell growth at 10 uM", "format": "functional", "conditions": "read-out: Activity", "how_it_was_run": "(§1)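 Single-dose screen at 10 µM against the 60 human cell line panel, run by the NCI Developmental Therapeutics Program and scored as cell growth.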"}, "NCI-H322M": {"test_system": "NCI-H322M", "experiment": "Cytotoxicity against human NCI-H322M cells assessed as cell growth at 10 uM", "format": "functional", "conditions": "read-out: Activity", "how_it_was_run": "as §1"}, "HOP-92": {"test_system": "HOP-92", "experiment": "Cytotoxicity against human HOP92 cells assessed as cell growth at 10 uM", "format": "functional", "conditions": "read-out: Activity", "how_it_was_run": "as §1"}, "OVCAR-4": {"test_system": "OVCAR-4", "experiment": "Cytotoxicity against human OVCAR4 cells assessed as cell growth at 10 uM", "format": "functional", "conditions": "read-out: Activity", "how_it_was_run": "as §1"}, "SNB-75": {"test_system": "SNB-75", "experiment": "Cytotoxicity against human SNB75 cells assessed as cell growth at 10 uM", "format": "functional", "conditions": "read-out: Activity"}, "SW-620": {"test_system": "SW-620", "experiment": "Cytotoxicity against human SW620 cells assessed as cell growth at 10 uM", "format": "functional", "conditions": "read-out: Activity"}, "SN12C": {"test_system": "SN12C", "experiment": "Cytotoxicity against human SN12C cells assessed as cell growth at 10 uM", "format": "functional", "conditions": "read-out: Activity", "how_it_was_run": "as §1"}, "[1]": {"target": "T1, DNA topoisomerase 1 (Homo sapiens) (UniProt P11387)", "T1 sequence (whole entry)": "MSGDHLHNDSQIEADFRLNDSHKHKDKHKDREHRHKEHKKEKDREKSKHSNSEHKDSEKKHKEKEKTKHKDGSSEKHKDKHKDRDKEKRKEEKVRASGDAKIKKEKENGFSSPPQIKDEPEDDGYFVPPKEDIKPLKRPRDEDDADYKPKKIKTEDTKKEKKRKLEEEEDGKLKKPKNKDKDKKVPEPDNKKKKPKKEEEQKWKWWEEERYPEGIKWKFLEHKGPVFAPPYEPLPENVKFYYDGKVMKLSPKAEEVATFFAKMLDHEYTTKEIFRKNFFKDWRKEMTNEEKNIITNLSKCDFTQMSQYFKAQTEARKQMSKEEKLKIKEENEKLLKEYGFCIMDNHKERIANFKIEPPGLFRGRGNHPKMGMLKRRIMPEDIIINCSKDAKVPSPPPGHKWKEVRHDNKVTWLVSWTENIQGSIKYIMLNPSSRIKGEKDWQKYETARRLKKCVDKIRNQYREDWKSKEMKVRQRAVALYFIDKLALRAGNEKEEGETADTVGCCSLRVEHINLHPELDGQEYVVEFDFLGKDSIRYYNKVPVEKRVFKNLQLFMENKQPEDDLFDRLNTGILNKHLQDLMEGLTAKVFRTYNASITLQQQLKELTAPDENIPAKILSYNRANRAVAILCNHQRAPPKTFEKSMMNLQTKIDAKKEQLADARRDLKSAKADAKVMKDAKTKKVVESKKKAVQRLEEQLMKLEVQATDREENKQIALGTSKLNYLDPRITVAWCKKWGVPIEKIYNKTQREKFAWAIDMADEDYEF", "experiment": "Inhibition of topoisomerase 1 catalytic activity assessed as relaxation of supercoiled plasmid DNA at 100 uM after 30 mins by agarose gel electrophoresis", "how_it_was_run": "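Compound at 100 µM final with topoisomerase I (2U), 37 °C 30 min. Stopped with 1% SDS, proteinase K digestion, 1% agarose TAE gel, ethidium bromide stain, imaging quantitation. Scored 0 to 3+ against camptothecin.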"}, "786-0": {"test_system": "786-0", "experiment": "Cytotoxicity against human 786-0 cells assessed as cell growth at 10 uM", "format": "functional", "conditions": "read-out: Activity", "how_it_was_run": "as §1"}, "UACC-62": {"test_system": "UACC-62", "experiment": "Cytotoxicity against human UACC62 cells assessed as cell growth at 10 uM", "format": "functional", "conditions": "read-out: Activity"}, "OVCAR-5": {"test_system": "OVCAR-5", "experiment": "Cytotoxicity against human OVCAR5 cells assessed as cell growth at 10 uM", "format": "functional", "conditions": "read-out: Activity", "how_it_was_run": "as §1"}, "[2]": {"target": "DNA topoisomerase 2-alpha (Homo sapiens) (UniProt P11388)", "sequence (P11388 whole entry)": "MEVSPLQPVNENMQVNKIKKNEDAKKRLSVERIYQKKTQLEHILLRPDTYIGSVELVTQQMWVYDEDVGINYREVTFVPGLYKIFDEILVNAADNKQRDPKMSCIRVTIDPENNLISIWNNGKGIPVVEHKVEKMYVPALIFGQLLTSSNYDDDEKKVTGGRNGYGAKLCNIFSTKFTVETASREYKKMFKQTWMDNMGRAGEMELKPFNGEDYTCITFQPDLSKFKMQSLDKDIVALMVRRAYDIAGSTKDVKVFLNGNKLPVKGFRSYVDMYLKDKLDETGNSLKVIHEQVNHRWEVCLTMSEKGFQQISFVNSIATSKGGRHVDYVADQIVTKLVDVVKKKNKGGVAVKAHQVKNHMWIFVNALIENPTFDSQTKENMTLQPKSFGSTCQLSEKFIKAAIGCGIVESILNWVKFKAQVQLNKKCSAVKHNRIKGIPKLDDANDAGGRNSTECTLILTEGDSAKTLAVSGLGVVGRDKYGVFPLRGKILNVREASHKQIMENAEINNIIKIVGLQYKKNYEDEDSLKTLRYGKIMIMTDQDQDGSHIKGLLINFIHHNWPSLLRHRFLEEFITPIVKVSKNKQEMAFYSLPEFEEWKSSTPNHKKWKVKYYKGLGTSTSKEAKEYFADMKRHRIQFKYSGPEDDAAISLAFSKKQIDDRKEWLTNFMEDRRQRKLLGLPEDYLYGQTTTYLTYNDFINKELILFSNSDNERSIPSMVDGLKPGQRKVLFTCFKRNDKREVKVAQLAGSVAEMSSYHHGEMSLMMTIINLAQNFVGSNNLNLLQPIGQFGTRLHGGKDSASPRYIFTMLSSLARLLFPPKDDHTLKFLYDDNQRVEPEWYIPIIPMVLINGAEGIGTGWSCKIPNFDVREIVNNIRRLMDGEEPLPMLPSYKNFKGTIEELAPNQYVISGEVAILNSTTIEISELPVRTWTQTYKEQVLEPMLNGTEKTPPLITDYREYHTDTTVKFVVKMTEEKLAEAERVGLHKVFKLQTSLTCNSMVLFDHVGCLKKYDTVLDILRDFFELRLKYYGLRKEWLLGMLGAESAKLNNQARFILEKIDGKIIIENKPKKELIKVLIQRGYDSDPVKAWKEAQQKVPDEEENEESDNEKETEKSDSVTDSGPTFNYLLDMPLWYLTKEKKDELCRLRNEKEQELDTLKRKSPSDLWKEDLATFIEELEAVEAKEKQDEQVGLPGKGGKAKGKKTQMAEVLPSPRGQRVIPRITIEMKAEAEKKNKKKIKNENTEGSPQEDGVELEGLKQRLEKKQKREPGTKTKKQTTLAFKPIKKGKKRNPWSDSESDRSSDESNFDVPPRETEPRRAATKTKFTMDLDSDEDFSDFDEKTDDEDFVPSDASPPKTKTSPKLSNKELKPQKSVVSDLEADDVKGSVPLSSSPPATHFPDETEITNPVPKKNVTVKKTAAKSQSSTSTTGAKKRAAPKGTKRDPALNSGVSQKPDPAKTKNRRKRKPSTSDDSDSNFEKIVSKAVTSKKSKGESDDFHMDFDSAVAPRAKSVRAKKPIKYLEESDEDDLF", "experiment": "Inhibition of topoisomerase 2 alpha catalytic activity assessed as decatenation of kinetoplast DNA at 100 uM after 15 mins by agarose gel electrophoresis"}, "RXF 393": {"test_system": "RXF 393", "experiment": "Cytotoxicity against human […] cells assessed as cell growth at 10 uM", "format": "functional", "conditions": "read-out: Activity", "how_it_was_run": "as §1"}, "U-251": {"test_system": "U-251", "experiment": "Cytotoxicity against human U251 cells assessed as cell growth at 10 uM", "format": "functional", "conditions": "read-out: Activity"}},
  "note": "Calls of active or inactive are those of the source. The calls are words filed in the database; no cut-off is given here.",
  "data": [
    {"smiles": "C=C(C)[C@@H]1CC[C@]2(C(O)=S)CC[C@]3(C)[C@H](CC[C@@H]4[C@@]5(C)CC[C@H](O)C(C)(C)[C@@H]5CC[C@]43C)[C@@H]12", "values": [
      {"measurement": "growth at 10 µM", "setting": "UACC-257", "result": 105, "unit": "%"},
      {"measurement": "growth at 10 µM", "setting": "T47D", "result": 98.5, "unit": "%"},
      {"measurement": "growth at 10 µM", "setting": "COLO 205", "result": 129, "unit": "%"},
      {"measurement": "growth at 10 µM", "setting": "NCI-H322M", "result": 109, "unit": "%"},
      {"measurement": "growth at 10 µM", "setting": "HOP-92", "result": 158, "unit": "%"},
      {"measurement": "growth at 10 µM", "setting": "OVCAR-4", "result": 112, "unit": "%"},
      {"measurement": "growth at 10 µM", "setting": "SNB-75", "result": 108, "unit": "%"},
      {"measurement": "growth at 10 µM", "setting": "SW-620", "result": 92.2, "unit": "%"},
      {"measurement": "growth at 10 µM", "setting": "SN12C", "result": 102, "unit": "%"},
      {"measurement": "inhibition", "setting": "[1]", "result": "inactive"},
      {"measurement": "growth at 10 µM", "setting": "786-0", "result": 93.8, "unit": "%"},
      {"measurement": "growth at 10 µM", "setting": "UACC-62", "result": 96.8, "unit": "%"},
      {"measurement": "growth at 10 µM", "setting": "OVCAR-5", "result": 119, "unit": "%"},
      {"measurement": "inhibition", "setting": "[2]", "result": "Active"},
      {"measurement": "growth at 10 µM", "setting": "RXF 393", "result": 112, "unit": "%"},
      {"measurement": "growth at 10 µM", "setting": "U-251", "result": 105, "unit": "%"}
    ]}
  ]
}
